From ChEMBL document CHEMBL1155416, “Ethacrynic acid analogues lacking the alpha,beta-unsaturated carbonyl unit--potential anti-metastatic drugs” (2010)
Active and inactive are the calls of the source. No cut-off for these calls is given here.

Legend:
Type in all cases: functional
[1] = tested on: MCF7/AZ; assay: (§1) Antimigration against human MCF7/AZ cells at 10 to 25 uM after 24 hrs by wound healing assay
Summary of the method: (§2)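 Confluent MCF-7/AZ monolayers were washed twice with PBS and scratched to leave a gap of about 1500 μm, then imaged. Medium with or without compound was added, at concentrations chosen from the 24 h MTT assay. After 24 h of migration the wound was imaged again and compared with the first image. Migration was expressed as migratory velocity (μm/h).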

[2] = Cytotoxicity against human MCF7/AZ cells assessed as reduction of cell viability after 24 hrs by MTT assay
Summary of the method: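 MCF-7/AZ cells were seeded at 1.5 × 10^4 cells/well in medium with 5% FBS and penicillin/streptomycin, then grown 24 h at 37 C under 5% CO2. They were exposed 24 h to eight concentrations (1, 5, 10, 20, 40, 60, 80, 100 μM). Part of the medium was removed before adding MTT, and OD was read. Mean OD came from three independent experiments. OD80/IC20 (20% viability loss) was read from the graphs.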

[3] = as §1; summary of the method: as §2

SMILES	inhibition [1]	IC20 [2] [µM]	inhibition (INH) [3] [%]
C=C(CC)C(=O)c1ccc(OCC(=O)O)c(Cl)c1Cl [ETHACRYNIC ACID]	inactive	> 100	–
CCC(=O)c1ccc(OCC(=O)O)c(OC)c1	–	> 100	38
CCC(=O)c1ccc(OCC(=O)O)c(C)c1	inactive	20	–
CCC(=O)c1cc(OC)c(OCC(=O)O)c(OC)c1	–	> 100	52
CCC(=O)c1ccc(OCC(=O)O)cc1OC	–	> 100	29
CCC(=O)c1ccc(OCC(=O)O)cc1C	inactive	10	–
CCC(=O)c1ccc(OCC(=O)O)cc1	inactive	25	–
